Data taken from ChEMBL document CHEMBL1275315, “Synthesis, antioxidant activities and urease inhibition of some new 1,2,4-triazole and 1,3,4-thiadiazole derivatives” (Eur J Med Chem, 2010).

Legend:
[1] = molecular target: Urease (Canavalia ensiformis) (UniProt P07374); assay: (§1) Inhibition of jack bean urease assessed as ammonia production after 15 mins by indophenol method; parameters: inhibition: concentration or dose not given beside the values
Method in brief: (§2)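 Jack bean urease preincubated with test sample at 30 °C for 15 min in buffer containing 100 mM urea, pH 6.8. Ammonia measured by the indophenol method, using phenol reagent (1% w/v phenol, 0.005% w/v sodium nitroprusside) and alkali reagent (0.5% w/v NaOH, 0.1% active chloride NaOCl). Absorbance at 630 nm read after 50 min. Run in triplicate; % inhibition calculated from OD test/OD control; thiourea as standard.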

[2] = Antioxidant activity assessed as Superoxide anion radical scavenging activity in cell-free system; type: functional
Method in brief: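 NADH–NBT–PMS system in 0.1 M phosphate buffer, pH 7.4, with sample added from a 1 mM DMSO stock; other reagents made up in buffer. Run at room temperature. Superoxide followed as blue formazan formation at 560 nm.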

Urease = Urease (Canavalia ensiformis, UniProt P07374); assay: as §1; method in brief: as §2
[3] = system: Radical scavenging activity; assay: Antioxidant activity assessed as DPPH free radical scavenging activity in cell-free system after 30 mins; type: functional
Method in brief: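 Compound dissolved in DMSO and DPPH in ethanol. Decrease in absorbance read at 515 nm after incubation. Percent radical scavenging calculated relative to a DMSO-treated control.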

Sequence of Urease (Canavalia ensiformis) (P07374 whole entry, looked up): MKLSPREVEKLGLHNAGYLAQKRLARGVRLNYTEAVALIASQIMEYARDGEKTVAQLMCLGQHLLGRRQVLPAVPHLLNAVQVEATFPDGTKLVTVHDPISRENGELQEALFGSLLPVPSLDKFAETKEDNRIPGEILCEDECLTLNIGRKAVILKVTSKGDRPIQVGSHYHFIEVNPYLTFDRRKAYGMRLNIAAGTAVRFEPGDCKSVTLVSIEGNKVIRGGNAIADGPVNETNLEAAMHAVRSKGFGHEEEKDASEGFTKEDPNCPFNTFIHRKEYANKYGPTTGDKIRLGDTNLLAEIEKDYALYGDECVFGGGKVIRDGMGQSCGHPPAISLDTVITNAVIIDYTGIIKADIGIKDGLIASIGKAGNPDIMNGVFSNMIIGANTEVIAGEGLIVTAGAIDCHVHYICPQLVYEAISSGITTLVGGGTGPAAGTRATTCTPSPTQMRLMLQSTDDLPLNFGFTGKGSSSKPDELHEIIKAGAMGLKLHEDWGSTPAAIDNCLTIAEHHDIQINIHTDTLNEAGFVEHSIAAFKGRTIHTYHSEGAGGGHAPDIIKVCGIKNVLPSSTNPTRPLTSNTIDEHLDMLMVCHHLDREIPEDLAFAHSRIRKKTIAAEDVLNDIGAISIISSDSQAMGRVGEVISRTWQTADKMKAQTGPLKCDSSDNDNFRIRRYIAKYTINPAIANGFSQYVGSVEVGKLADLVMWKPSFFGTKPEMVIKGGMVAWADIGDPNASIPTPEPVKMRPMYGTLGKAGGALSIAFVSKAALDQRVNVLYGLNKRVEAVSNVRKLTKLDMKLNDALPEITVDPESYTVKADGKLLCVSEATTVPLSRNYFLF
Sequence of Urease (P07374 whole entry): as the sequence (P07374 whole entry, looked up) above

Cc1ccc(-c2n[nH]c(=S)n2-c2c(C)cccc2C)cc1
inhibition [1]: 6.8%

Cc1ccc(Nc2nnc(-c3cccc([N+](=O)[O-])c3)s2)c(C)c1
IC50 [2]: 131 µM | inhibition [1]: 73.4% | IC50 (Urease): 398 µM

Cc1ccc(-c2nnc(Nc3c(C)cccc3C)s2)cc1
inhibition [1]: 27.1%

Cc1ccc(-n2c(-c3cccc([N+](=O)[O-])c3)n[nH]c2=S)c(C)c1
IC50 [3]: 242 µM | inhibition [1]: 97% | IC50 (Urease): 45.6 µM

Cc1cccc(C)c1-n1c(-c2cccc(Cl)c2)n[nH]c1=S
inhibition [1]: 64.8% | IC50 (Urease): 357 µM

Cc1cccc(Nc2nnc(-c3ccc(Cl)cc3)s2)c1C
IC50 [2]: 139 µM | inhibition [1]: 52.8% | IC50 (Urease): 484 µM

Cc1ccc(-n2c(-c3ccc(Cl)cc3)n[nH]c2=S)c(C)c1
IC50 [3]: 292 µM | inhibition [1]: 88.6% | IC50 (Urease): 171 µM

Cc1ccccc1-c1n[nH]c(=S)n1-c1cccc(C)c1C
inhibition [1]: 43.4%

Cc1cccc(Nc2nnc(-c3ccccc3)s2)c1C
inhibition [1]: 56.8% | IC50 (Urease): 426 µM

Cc1ccc(-n2c(-c3cccc(Cl)c3)n[nH]c2=S)c(C)c1
inhibition [1]: 53.1% | IC50 (Urease): 460 µM

NC(N)=S
IC10 [1]: 21 µM

Cc1cccc(-n2c(-c3ccc(Cl)cc3)n[nH]c2=S)c1C
inhibition [1]: 48.3%

Cc1cccc(C)c1Nc1nnc(-c2ccc(Cl)cc2)s1
IC50 [3]: 320 µM | IC50 [2]: 255 µM | inhibition [1]: 91.1% | IC50 (Urease): 215 µM

Cc1ccc(Nc2nnc(-c3ccc([N+](=O)[O-])cc3)s2)c(C)c1
IC50 [2]: 94.8 µM | inhibition [1]: 7.2%

CCCOC(=O)c1cc(O)c(O)c(O)c1 [PROPYL GALLATE]
IC50 [3]: 30.5 µM | IC50 [2]: 106 µM

Cc1cccc(-n2c(-c3ccccc3)n[nH]c2=S)c1C
inhibition [1]: 93.4% | IC50 (Urease): 86 µM

Cc1cccc(C)c1Nc1nnc(-c2ccccc2Cl)s1
inhibition [1]: 82.8% | IC50 (Urease): 313 µM

Cc1cccc(C)c1-n1c(-c2ccc(Cl)cc2)n[nH]c1=S
inhibition [1]: 7.5%

Cc1cccc(C)c1-n1c(-c2ccccc2Cl)n[nH]c1=S
inhibition [1]: 48.3%

Cc1ccc(Nc2nnc(-c3cccc(Cl)c3)s2)c(C)c1
IC50 [2]: 124 µM | inhibition [1]: 12.4%
